# High-throughput results: PubChem BioAssay, several laboratories
# MT stabilizer: microtubule stabilization, imaging screen; HeLa tubulin immunostaining HCS, 24 h; share of cells brighter than vehicle mean+2SD; % tubulin-high responders, % at 10 µM; 200,000 compounds, 0.83% hits; AID 2205;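 active means plate Z-score above 3 for both tubulin-high and condensed-nucleus cell shares, with cell loss under 80%, at 10 µM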;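 further: anti alpha tubulin signal scored within the nucleus-defined area of each cell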
# b-catenin transl: modulators of beta-catenin nuclear translocation; 190,000 compounds, 0.3% hits; nuclear translocation activity, % at 5 µM; AID 1665; HeLa beta-catenin nuclear translocation, immunofluorescence imaging;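 active means nuclear translocation activity above 50% at 5 µM, with a well cell count of 50 or more; inconclusive means wells under 50 cells across six images, flagged as toxic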;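 further: per-cell ratio of nuclear to cytoplasmic median beta-catenin stain intensity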
#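 Technique: fluorescence imaging of beta-catenin antibody stain plus DAPI / Material: human HeLa cell line / Incubation: compound treatment 24 h, 37°C, 5% CO2 / Read-out basis: % activation of per-cell nuclear versus cytoplasmic median beta-catenin signal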
# ROMK primary: human ROMK K+ channel modulation, primary screen | Tet-inducible ROMK, thallium flux fluorescence; actives lie on both sides | B-score at 10 µM | 130,000 compounds, 2% hits | AID 1918;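 active means signal ratio slope over the read window, or its plate-corrected B-score, at least 3 SD from the plate mean, either direction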;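 further: B-score of the F/F0 ratio slope over 7 to 12 s after thallium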
# Target sequence (P48048 whole entry, looked up): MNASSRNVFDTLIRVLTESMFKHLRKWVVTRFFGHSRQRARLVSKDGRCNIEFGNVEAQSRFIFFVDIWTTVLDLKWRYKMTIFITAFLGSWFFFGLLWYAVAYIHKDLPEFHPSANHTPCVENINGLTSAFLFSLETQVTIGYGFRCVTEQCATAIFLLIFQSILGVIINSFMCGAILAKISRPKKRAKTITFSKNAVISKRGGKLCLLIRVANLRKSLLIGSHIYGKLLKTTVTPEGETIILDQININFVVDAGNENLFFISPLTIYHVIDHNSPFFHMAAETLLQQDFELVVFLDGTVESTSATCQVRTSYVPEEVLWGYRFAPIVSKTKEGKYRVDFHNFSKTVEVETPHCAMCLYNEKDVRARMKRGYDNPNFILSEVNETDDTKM
# ROMK retest: human ROMK channel modulation, retest confirmation. shares compounds with ROMK primary. ROMK thallium flux, fluorescence ratio; stronger effect = lower value. AID 1917. 3,000 compounds, 54% hits. normalized thallium flux (F/F0 slope) at 10 µM;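 active means Flux at 10 µM at least 3 SD below or above vehicle control mean in one or both replicates; inconclusive means no clear call, values can overlap the other calls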
# A number is an active result; n = inactive; u = inconclusive; x = no result shown. In the library only some 1.9% were active in any assay of this set; here they are far more common.
SMILES,MT stabilizer,b-catenin transl,ROMK primary,ROMK retest
CC(CC(=O)O)n1nnc2ccccc21 (configuration not stated),x,n,x,x
COc1ccc(NC(=O)Cc2ccccc2)cn1,n,n,n,x
CC(C)(C)c1ccc(NC(=S)NCc2cccnc2)cc1,x,n,-1.5,n
O=C1N/C(=C\c2ccc(O)cc2)C(O)=C1C=NCc1ccccc1,n,n,2.1,n
O=C(CCl)Nc1cccc(Oc2ccccc2)c1,n,n,-4.76,u
Cc1c(C)n(Cc2ccccc2)c2ccc(C(=O)OCCN(C)C)cc12,n,n,-3.54,0.0592
CCOc1cccc(C2C(C(=O)c3ccc(C)o3)=C(O)C(=O)N2Cc2ccncc2)c1 (configuration not stated),n,n,x,x
COc1cc(C2Oc3ccccc3C=C2[N+](=O)[O-])cc(OC)c1OC (configuration not stated),x,n,-7,0.033
O=C(NC(=S)N(CCO)Cc1ccccc1)c1cc(Br)ccc1Cl,n,n,n,x
COc1ccc(NC(=O)C2CC2)cc1-n1cnnn1,n,n,x,x
Cc1ccc(CNC(=O)Cc2ccc(-n3c(=O)[nH]c4ccsc4c3=O)cc2)cc1,n,n,n,n
CCN(C1CCCCC1)S(=O)(=O)c1cc(C)ccc1OC,n,x,n,x
CN(C)/C=C(/C(=O)c1ccc(Cl)cc1)S(=O)(=O)c1ccc(Cl)cc1,n,x,x,n
CCSc1nnc(NC(=O)NC(C)(C(F)(F)F)C(F)(F)F)s1,n,n,n,x
Fc1ccc(C2=CC(c3ccco3)n3ncnc3N2)cc1 (configuration not stated),n,n,-3.1,0.053
CCCCN(CC)S(=O)(=O)c1ccc(C(=O)N(CCCN(C)C)c2nc3cc(C)cc(C)c3s2)cc1,n,n,-3.8,0.054
CCC(=O)N(C)CCc1cc2c(c(OC)c1/C=N/NC(=O)c1ccncc1)OCO2,x,n,-2,n
CCCOc1ccc(C(=O)ON=C2CCN(C)CC2)cc1,n,x,x,x
Cc1[nH]n(-c2ccc(Br)cc2)c(=O)c1C=Nc1ccc(S(=O)(=O)Nc2nccs2)cc1,n,n,x,n
O=c1onc(-c2cccnc2)n1-c1ccccc1F,x,n,x,x
C=CCC1C=C(C)CC(CC=C)N1 (configuration not stated),n,n,n,x
CCCC/C(O)=C1\C(=O)CC(C)(C)CC1=Nc1ccccc1OC,n,n,x,x
Cc1ccc(-n2[nH]c(C)c(C=Nc3ccc(S(=O)(=O)Nc4nccs4)cc3)c2=O)cc1,n,x,x,x
COc1ccc(N/C=C\C(=O)c2ccc3c(c2)OCO3)cc1,n,n,n,x
C#CCNC(=O)C(C)c1ncc(C(F)(F)F)cc1Cl (configuration not stated),n,n,n,x
SMILES,MT stabilizer,b-catenin transl,ROMK primary,ROMK retest
CCOC(=O)c1c(CSc2ccccc2)n(C)c2cc(Br)c(O)c(CN(C)C)c12,x,n,n,x
COC(=O)c1sc2ccccc2c1-n1cccc1C(=O)C(=O)Nc1ccc(F)cc1,n,n,x,x
Cc1ccc(-n2ncc(C(=O)Nc3cc(Cl)ccc3C)c2C2CCNCC2)cc1C,n,n,-3.25,0.0455
c1ccc(-c2noc(CN3CCCC(OCc4ccccn4)C3)n2)cc1 (configuration not stated),n,n,n,x
CCc1ccc(-n2c(Cc3ccccc3)n[nH]c2=S)cc1,n,n,n,x
CC(C)c1ccc(OCC(=O)N(c2ccccn2)C2CCCCC2)cc1,n,n,-2.6,0.055
CC(C)(C)OC(=O)C(Cl)(C(=O)OC(C)(C)C)c1ccc2nnnn2n1,n,n,n,0.064
Cc1ccc(S(=O)(=O)Nc2cccc3c2CCCC3)cc1,n,n,n,x
CCOC(=O)c1sc(-c2ccc(Cl)cc2)nc1O,x,n,x,x
CN(c1ccccc1C(=O)N1CCN(c2cccc(Cl)c2)CC1)S(C)(=O)=O,n,x,n,x
c1ccc2nc3c(cc2c1)CCCCC3,x,n,x,n
O=C(CCc1ccccc1)Nc1ccncc1,n,n,x,x
CN(C)c1ccc(/C=N/NC(=O)c2ccccc2Cl)cc1,21.2,76.7,n,n
CCc1ccc(/C=C2\Oc3cc(OC(=O)N4CCOCC4)ccc3C2=O)cc1,n,n,n,x
COC(=O)c1ccc2c(=O)n(Cc3ccc(C(=O)NCCCN4CCC(C)CC4)cc3)c(=S)[nH]c2c1,n,n,n,x
Cc1nn(-c2ccccc2)c(Cl)c1C(=O)NCC(C)C,n,n,x,x
CCSc1nnc(NC(=O)NC(CC)(C(F)(F)F)C(F)(F)F)s1,n,n,-3.99,0.058
CCOC(=O)N1CCN(C(=O)COc2ccc(Cl)c(C)c2)CC1,n,n,-3.6,0.058
CC(C)CCNC(=O)COC(=O)c1cc(Br)c(Br)s1,n,n,n,x
O=C(/C=C\Nc1ccc2c(c1)OCO2)c1ccc2c(c1)OCO2,n,n,x,0.059
CCOC(=O)c1ccccc1NC(=O)Cn1c(-c2nonc2N)nc2ccccc21,n,63.0,4.43,n
CC(C)CNC(=O)c1nc(-c2ccccc2)n(-c2ccccc2)n1,n,n,x,n
Cc1ccc(C(=O)N2CCN(c3ccccc3)CC2)cc1C,n,n,x,x
Cc1ccccc1OCC(=O)Nc1nc2ccccc2[nH]1,n,n,n,x
CCCCOc1ccc(CCC(=O)N/N=C/c2ccco2)cc1,x,n,x,x
SMILES,MT stabilizer,b-catenin transl,ROMK primary,ROMK retest
COc1ccc(/C=C2\NC(=O)C(C=NCc3ccccc3)=C2O)cc1,n,n,x,x
CC1(C)NC(=O)N(CC(O)COc2ccc(-c3ccccc3)cc2)C1=O (configuration not stated),n,n,n,x
C1=C(c2ccc(-c3ccccc3)cc2)Nc2ncnn2C1c1ccco1 (configuration not stated),n,n,x,x
c1ccc2c(N3CCCCCC3)nc(-c3ccncc3)nc2c1,n,n,-2.79,u
Cc1oc(-c2ccccc2F)nc1CN1CCC(C(=O)NCCC2=CCCCC2)CC1,n,n,-5.4,0.056
COc1ccc(Br)cc1S(=O)(=O)NCCCN1CCOCC1,n,n,n,x
O=C(CSc1nc2c(sc3ccccc32)c(=O)n1CCCN1CCCC1)NCc1ccccc1,n,n,-3.51,0.06
CCc1nnc(NC(=O)[C@@H](NC(=O)c2cccc(S(=O)(=O)N(CC)CC)c2)C(C)C)s1,n,n,n,x
O=C(CC(c1ccccc1)c1ccccc1)Nc1ccncc1,x,n,x,n
Oc1cccc(Nc2nc(O)c(/C=C3\C=Nc4ccccc43)s2)c1,x,n,x,x
S=c1nccc(-c2ccc3c(c2)CCO3)[nH]1,x,n,n,x
Cc1ccc(S(=O)(=O)N2CCN(C(=O)c3ccccc3)CC2)cc1,n,x,n,x
COc1ncnc2c1NC1=C(S2)C(=NCCC(=O)O)CC(C)(C)C1,n,n,x,0.05
Cc1ccc(CNC(=O)CSc2nc3c(sc4ccccc43)c(=O)n2CCCN2CCCC2)cc1,n,n,n,x
CCCc1ccc(NS(=O)(=O)c2c(C)oc(C)c2C(=O)OC)cc1,x,n,x,x
[N-]=[N+]=CC(=O)C(c1ccccc1)(c1ccccc1)c1ccccc1,x,n,n,x
O=C(NCCc1ccccc1)C1CCCN(S(=O)(=O)c2cccs2)C1 (configuration not stated),n,n,x,x
